Data reported in publication PMC4148169 (Journal of Medicinal Chemistry, 2014).
Structures can show the parent of a compound that is named as a salt. Where two headings read alike, the source gives them in different places.

Columns and labels:
[1] = cited from earlier work
human 3A4 = conditions: cited from earlier work
2C9 = conditions: read-out: IC50 toward 2C9; cited from earlier work
T. cruzi Y luc strain = format: in vivo, Trypanosoma cruzi; conditions: posaconazole 20 mg/kg, ip, bid, 4 days; two independent experiments (A, B)
CYP1A2 = target: T1, CYP1A2 (Homo sapiens, UniProt P05177); assay: CYP inhibition in human liver microsomes, 1A2; format: in vitro ADME
T1 sequence (P05177 1-516): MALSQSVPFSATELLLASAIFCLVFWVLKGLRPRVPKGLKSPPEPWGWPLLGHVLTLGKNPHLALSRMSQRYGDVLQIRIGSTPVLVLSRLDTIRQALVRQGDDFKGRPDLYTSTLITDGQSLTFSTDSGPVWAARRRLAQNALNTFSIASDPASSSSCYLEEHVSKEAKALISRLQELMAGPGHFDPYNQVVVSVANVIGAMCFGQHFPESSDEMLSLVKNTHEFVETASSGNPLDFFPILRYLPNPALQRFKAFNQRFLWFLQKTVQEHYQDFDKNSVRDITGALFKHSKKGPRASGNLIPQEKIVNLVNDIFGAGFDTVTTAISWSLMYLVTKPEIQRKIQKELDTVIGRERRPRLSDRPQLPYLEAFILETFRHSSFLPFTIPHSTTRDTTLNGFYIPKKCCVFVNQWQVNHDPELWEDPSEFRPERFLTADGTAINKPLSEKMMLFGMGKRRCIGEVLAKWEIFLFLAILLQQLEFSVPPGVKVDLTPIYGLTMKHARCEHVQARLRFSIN

CYP2C9 = CYP2C9 (Homo sapiens, UniProt P11712); assay: CYP inhibition in human liver microsomes, 2C9; format: in vitro ADME
CYP2D6 = CYP2D6 (Homo sapiens, UniProt P10635); assay: CYP inhibition in human liver microsomes, 2D6; format: in vitro ADME
CYP3A4 = CYP3A4 (Homo sapiens, UniProt P08684); assay: CYP inhibition in human liver microsomes, 3A4; format: in vitro ADME
Single dose PK = format: in vivo; conditions: female, Swiss Webster, mouse, plasma, po, 50 mg/kg
Method in brief: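 Eight-week-old female Swiss Webster mice were given one oral gavage dose of 50 mg/kg, formulated at 10 mg/mL in 20% solutol/80% water. Nine mice were dosed, with n = 3 plasma samples at about 0.25, 0.5, 1, 2, 4, 6, 8, 12 and 24 h. Plasma protein was precipitated with 5 volumes of acetonitrile and filtered through 0.2 μm, then quantified by LC-MS/MS.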

[2] = Solubility in oral dosing vehicles; format: physicochemical; conditions: oral dosing vehicle
[3] = read-out: IC50 against human 3A4, ref 35
[4] = read-out: IC50 against human 3A4, ref 67

Sequence of CYP2C9 (P11712 whole entry): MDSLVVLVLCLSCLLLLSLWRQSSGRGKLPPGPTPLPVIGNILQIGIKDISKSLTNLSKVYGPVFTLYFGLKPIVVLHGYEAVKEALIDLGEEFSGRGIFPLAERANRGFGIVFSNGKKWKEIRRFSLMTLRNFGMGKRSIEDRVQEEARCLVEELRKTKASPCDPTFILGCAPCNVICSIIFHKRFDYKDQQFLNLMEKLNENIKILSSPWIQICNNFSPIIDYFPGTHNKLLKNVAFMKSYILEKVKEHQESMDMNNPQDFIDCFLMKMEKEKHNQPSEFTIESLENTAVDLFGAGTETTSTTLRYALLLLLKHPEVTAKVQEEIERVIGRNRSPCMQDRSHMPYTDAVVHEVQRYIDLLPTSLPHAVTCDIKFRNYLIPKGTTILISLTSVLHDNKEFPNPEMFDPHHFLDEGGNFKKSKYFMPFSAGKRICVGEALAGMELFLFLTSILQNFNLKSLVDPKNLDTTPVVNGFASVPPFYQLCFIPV
Sequence of CYP3A4 (P08684 whole entry): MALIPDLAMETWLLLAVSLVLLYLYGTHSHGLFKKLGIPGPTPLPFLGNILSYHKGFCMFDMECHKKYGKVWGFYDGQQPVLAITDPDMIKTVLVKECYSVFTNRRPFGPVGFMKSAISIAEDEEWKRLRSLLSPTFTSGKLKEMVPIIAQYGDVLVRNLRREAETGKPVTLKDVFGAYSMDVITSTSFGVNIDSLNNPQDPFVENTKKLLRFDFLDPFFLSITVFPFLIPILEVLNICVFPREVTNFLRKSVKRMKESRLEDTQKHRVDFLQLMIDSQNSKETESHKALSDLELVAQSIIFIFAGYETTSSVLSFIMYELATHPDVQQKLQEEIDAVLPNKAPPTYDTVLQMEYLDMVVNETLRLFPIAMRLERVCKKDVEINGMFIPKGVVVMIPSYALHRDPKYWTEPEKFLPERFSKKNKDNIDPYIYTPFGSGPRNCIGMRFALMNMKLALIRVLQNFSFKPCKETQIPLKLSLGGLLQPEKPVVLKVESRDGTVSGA
Sequence of CYP2D6 (P10635 whole entry): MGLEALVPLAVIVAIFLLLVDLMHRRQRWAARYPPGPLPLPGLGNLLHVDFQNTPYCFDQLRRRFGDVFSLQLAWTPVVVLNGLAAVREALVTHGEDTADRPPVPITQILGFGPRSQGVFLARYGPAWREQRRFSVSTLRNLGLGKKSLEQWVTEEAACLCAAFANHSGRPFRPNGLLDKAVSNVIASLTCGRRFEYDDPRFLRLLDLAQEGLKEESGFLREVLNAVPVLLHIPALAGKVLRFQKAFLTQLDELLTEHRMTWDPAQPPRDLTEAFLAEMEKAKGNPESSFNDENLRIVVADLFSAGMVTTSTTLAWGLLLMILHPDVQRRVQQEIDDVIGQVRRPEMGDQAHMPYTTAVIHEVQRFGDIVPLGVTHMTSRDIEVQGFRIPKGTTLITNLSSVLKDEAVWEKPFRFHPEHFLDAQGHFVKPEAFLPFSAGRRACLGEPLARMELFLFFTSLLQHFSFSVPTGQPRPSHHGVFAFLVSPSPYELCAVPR

Which half-life in humans [1] does the source give for CCO.C[C@@H](c1nc(-c2ccc(C#N)cc2)cs1)[C@@](Cn1cncn1)(OCOP(=O)(O)O)c1ccc(F)cc1F.NCCCC[C@H](N)C(=O)O [E1224] here?
The half-life in humans was “measured in days”.

What does the source list for O=C([C@@H](c1ccc(Cl)cc1)c1cccnc1)N1CCN(c2ccc(C(F)(F)F)cc2)CC1 [EPL-BS1246]?
IC50 (human 3A4; read-out: IC50 toward 3A4): ≥ 20000 nM; IC50 (2C9): 8000 to 9000 nM

For CC[C@@H]([C@H](C)O)n1ncn(-c2ccc(N3CCN(c4ccc(OC[C@@H]5CO[C@@](Cn6cncn6)(c6ccc(F)cc6F)C5)cc4)CC3)cc2)c1=O [Posaconazole], which “inhibition of parasitemia, positive control” value (T. cruzi Y luc strain) is on record?
The value was 94–99%.

What about the inhibition at 1 µM (CYP1A2) of the same compound?
The inhibition at 1 µM was -11%.

What about the inhibition at 1 µM (CYP2C9) of the same compound?
Its inhibition at 1 µM is -3%.

And the inhibition at 1 µM (CYP2D6)?
The inhibition at 1 µM was -9%.

What about the inhibition at 1 µM (CYP3A4) of the same compound?
The inhibition at 1 µM was 68%.

What about the IC50 (human 3A4; [3]) of the same compound?
Its IC50 is 350 nM.

What about the IC50 (human 3A4; [4]) of the same compound?
The IC50 was 120 nM.

What about the half-life in humans [1] of the same compound?
Its half-life in humans is “measured in days”.

For O=C(N[C@H](Cc1c[nH]c2ccccc12)C(=O)Nc1ccncc1)c1ccc(-c2ccc(F)c(F)c2)cc1F [compound 2, (R)-N-(3-(1H-Indol-3-yl)-1-oxo-1-(pyridin-4-ylamino)propan-2-yl)-3,3′,4′-trifluoro-[1,1′-biphenyl]-4-carboxamide], which half-life (Single dose PK) is on record?
The half-life was < 3.3 h.

For O=C(N[C@H](Cc1c[nH]c2ccccc12)C(=O)Nc1ccncc1)c1ccc(-c2ccc(F)c(C(F)(F)F)c2)cc1F [compound 6, (R)-N-(3-(1H-Indol-3-yl)-1-oxo-1-(pyridin-4-ylamino)propan-2-yl)-3,4′-difluoro-3′-(trifluoromethyl)-[1,1′-biphenyl]-4-carboxamide], which half-life (Single dose PK) is on record?
The half-life was < 3.3 h.

For O=C(N[C@H](Cc1c[nH]c2ccccc12)C(=O)Nc1ccncc1)c1ccc(-c2ccc(F)c(Cl)c2)cc1F [compound 7, (R)-N-(3-(1H-Indol-3-yl)-1-oxo-1-(pyridin-4-ylamino)propan-2-yl)-3′-chloro-3,4′-difluoro-[1,1′-biphenyl]-4-carboxamide hydrochloride], which “solubility in 20% HPβCD” value [2] is on record?
The value was “fully soluble”.

With CC(=O)N1CCN(c2ccc(OCC3COC(Cn4ccnc4)(c4ccc(Cl)cc4Cl)O3)cc2)CC1 (stereo not shown) [ketoconazole] as the compound, how does the IC50 (human 3A4; [3]) read?
Its IC50 is 40 nM.

And the IC50 (human 3A4; [4])?
Its IC50 is 8 nM.
